Measured values taken from ChEMBL document CHEMBL4428081, “Selective AKR1C3 Inhibitors Potentiate Chemotherapeutic Activity in Multiple Acute Myeloid Leukemia (AML) Cell Lines” (ACS Med Chem Lett, 2016).
Calls of active or inactive are those of the source. The rule behind the calls is not given here.

How the values were obtained:
OVCAR-5 = assay: Cytotoxicity against human OVCAR5 cells at 10 uM after 48 hrs by sulforhodamine B assay; assay type: functional, cell-based
SF-268 = assay: Cytotoxicity against human SF268 cells at 10 uM after 48 hrs by sulforhodamine B assay; assay type: functional, cell-based
MDA-MB-435 = assay: Cytotoxicity against human MDA-MB-435 cells at 10 uM after 48 hrs by sulforhodamine B assay; assay type: functional, cell-based
RPMI-8226 = assay: Cytotoxicity against human RPMI8226 cells at 10 uM after 48 hrs by sulforhodamine B assay; assay type: functional, cell-based
KG-1a = assay: Cytotoxicity against human KG1a cells expressing AKR1C3 assessed as reduction in cell viability at >25 uM at 72 hrs by MTS assay; assay type: functional, cell-based
SW-620 = assay: Cytotoxicity against human SW620 cells at 10 uM after 48 hrs by sulforhodamine B assay; assay type: functional, cell-based
In short: (§1)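 NCI 60 cancer cell line panel screen run at a single concentration of 10 μM.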

SF-295 = assay: Cytotoxicity against human SF295 cells at 10 uM after 48 hrs by sulforhodamine B assay; assay type: functional, cell-based
OVCAR-3 = assay: Cytotoxicity against human OVCAR3 cells at 10 uM after 48 hrs by sulforhodamine B assay; assay type: functional, cell-based
NCI-H322M = assay: Cytotoxicity against human NCI-H322M cells at 10 uM after 48 hrs by sulforhodamine B assay; assay type: functional, cell-based
ACHN = assay: Cytotoxicity against human ACHN cells at 10 uM after 48 hrs by sulforhodamine B assay; assay type: functional, cell-based
RXF 393 = assay: Cytotoxicity against human RXF393 cells at 10 uM after 48 hrs by sulforhodamine B assay; assay type: functional, cell-based
OVCAR-4 = assay: Cytotoxicity against human OVCAR4 cells at 10 uM after 48 hrs by sulforhodamine B assay; assay type: functional, cell-based
Hs-578T = assay: Cytotoxicity against human Hs 578T cells at 10 uM after 48 hrs by sulforhodamine B assay; assay type: functional, cell-based
PC-3 = assay: Cytotoxicity against human PC3 cells at 10 uM after 48 hrs by sulforhodamine B assay; assay type: functional, cell-based
SNB-19 = assay: Cytotoxicity against human SNB19 cells at 10 uM after 48 hrs by sulforhodamine B assay; assay type: functional, cell-based; in short: as §1
CAKI-1 = assay: Cytotoxicity against human Caki1 cells at 10 uM after 48 hrs by sulforhodamine B assay; assay type: functional, cell-based
MOLT-4 = assay: Cytotoxicity against human MOLT4 cells at 10 uM after 48 hrs by sulforhodamine B assay; assay type: functional, cell-based
M14 = assay: Cytotoxicity against human M14 cells at 10 uM after 48 hrs by sulforhodamine B assay; assay type: functional, cell-based
786-0 = assay: Cytotoxicity against human 786-0 cells at 10 uM after 48 hrs by sulforhodamine B assay; assay type: functional, cell-based
K562 = assay: Cytotoxicity against human K562 cells at 10 uM after 48 hrs by sulforhodamine B assay; assay type: functional, cell-based
HCT-116 = assay: Cytotoxicity against human HCT116 cells at 10 uM after 48 hrs by sulforhodamine B assay; assay type: functional, cell-based
SR = assay: Cytotoxicity against human SR cells at 10 uM after 48 hrs by sulforhodamine B assay; assay type: functional, cell-based; in short: as §1
SK-MEL-28 = assay: Cytotoxicity against human SK-MEL-28 cells at 10 uM after 48 hrs by sulforhodamine B assay; assay type: functional, cell-based
SNB-75 = assay: Cytotoxicity against human SNB75 cells at 10 uM after 48 hrs by sulforhodamine B assay; assay type: functional, cell-based; in short: as §1
OVCAR-8 = assay: Cytotoxicity against human OVCAR8 cells at 10 uM after 48 hrs by sulforhodamine B assay; assay type: functional, cell-based
NCI-H23 = assay: Cytotoxicity against human NCI-H23 cells at 10 uM after 48 hrs by sulforhodamine B assay; assay type: functional, cell-based
NCI-H522 = assay: Cytotoxicity against human NCI-H522 cells at 10 uM after 48 hrs by sulforhodamine B assay; assay type: functional, cell-based
MCF7 = assay: Cytotoxicity against human MCF7 cells at 10 uM after 48 hrs by sulforhodamine B assay; assay type: functional, cell-based
A498 = assay: Cytotoxicity against human A498 cells at 10 uM after 48 hrs by sulforhodamine B assay; assay type: functional, cell-based
DU-145 = assay: Cytotoxicity against human DU145 cells at 10 uM after 48 hrs by sulforhodamine B assay; assay type: functional, cell-based
SN12C = assay: Cytotoxicity against human SN12C cells at 10 uM after 48 hrs by sulforhodamine B assay; assay type: functional, cell-based
HCT-15 = assay: Cytotoxicity against human HCT15 cells at 10 uM after 48 hrs by sulforhodamine B assay; assay type: functional, cell-based
NCI-H226 = assay: Cytotoxicity against human NCI-H226 cells at 10 uM after 48 hrs by sulforhodamine B assay; assay type: functional, cell-based
[1] = target: T1, Aldo-keto reductase family 1 member C3 (Homo sapiens) (UniProt P42330); assay: Inhibition of AKR1C3 in human HL60 cells assessed as potentiation of etoposide-induced cytotoxicity by measuring reduction in cell viability at 0.1 uM coincubated with etoposide at 1 uM after 72 hrs by MTS assay (reference value: 40%); assay type: cell-based
T1 sequence (whole entry): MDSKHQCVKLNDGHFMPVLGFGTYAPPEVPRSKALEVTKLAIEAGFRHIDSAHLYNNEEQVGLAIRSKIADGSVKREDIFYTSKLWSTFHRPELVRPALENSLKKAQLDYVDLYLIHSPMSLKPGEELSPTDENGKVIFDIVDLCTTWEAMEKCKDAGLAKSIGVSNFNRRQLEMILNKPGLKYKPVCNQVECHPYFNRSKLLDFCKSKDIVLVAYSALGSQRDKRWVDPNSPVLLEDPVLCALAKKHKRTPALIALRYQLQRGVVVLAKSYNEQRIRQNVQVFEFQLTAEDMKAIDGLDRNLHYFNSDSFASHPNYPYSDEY
In short: (§2)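 HL-60 or KG1a cells were coincubated with inhibitor and etoposide for 72 h, then cell viability was read. Values are mean ± SD (n = 6). Treatments were compared with control by two-tailed t test.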

Malme-3M = assay: Cytotoxicity against human MALME-3M cells at 10 uM after 48 hrs by sulforhodamine B assay; assay type: functional, cell-based
HL-60(TB) = assay: Cytotoxicity against human HL-60(TB) cells at 10 uM after 48 hrs by sulforhodamine B assay; assay type: functional, cell-based
In short: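 Single-concentration (10 μM) test run within the National Cancer Institute 60 cancer cell line screen, with HL-60 as one panel member.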

CCRF-CEM = assay: Cytotoxicity against human CCRF-CEM cells at 10 uM after 48 hrs by sulforhodamine B assay; assay type: functional, cell-based
HCC 2998 = assay: Cytotoxicity against human HCC2998 cells at 10 uM after 48 hrs by sulforhodamine B assay; assay type: functional, cell-based
KM12 = assay: Cytotoxicity against human KM12 cells at 10 uM after 48 hrs by sulforhodamine B assay; assay type: functional, cell-based
UACC-257 = assay: Cytotoxicity against human UACC257 cells at 10 uM after 48 hrs by sulforhodamine B assay; assay type: functional, cell-based; in short: as §1
T47D = assay: Cytotoxicity against human T47D cells at 10 uM after 48 hrs by sulforhodamine B assay; assay type: functional, cell-based; in short: as §1
NCI-H460 = assay: Cytotoxicity against human NCI-H460 cells at 10 uM after 48 hrs by sulforhodamine B assay; assay type: functional, cell-based
TK-10 = assay: Cytotoxicity against human TK10 cells at 10 uM after 48 hrs by sulforhodamine B assay; assay type: functional, cell-based; in short: as §1
IGROV-1 = assay: Cytotoxicity against human IGROV1 cells at 10 uM after 48 hrs by sulforhodamine B assay; assay type: functional, cell-based
MDA-MB-468 = assay: Cytotoxicity against human MDA-MB-468 cells at 10 uM after 48 hrs by sulforhodamine B assay; assay type: functional, cell-based
A549 = assay: Cytotoxicity against human A549/ATCC cells at 10 uM after 48 hrs by sulforhodamine B assay; assay type: functional, cell-based
U-251 = assay: Cytotoxicity against human U251 cells at 10 uM after 48 hrs by sulforhodamine B assay; assay type: functional, cell-based; in short: as §1
HOP-92 = assay: Cytotoxicity against human HOP92 cells at 10 uM after 48 hrs by sulforhodamine B assay; assay type: functional, cell-based
UACC-62 = assay: Cytotoxicity against human UACC62 cells at 10 uM after 48 hrs by sulforhodamine B assay; assay type: functional, cell-based; in short: as §1
COLO 205 = assay: Cytotoxicity against human COLO205 cells at 10 uM after 48 hrs by sulforhodamine B assay; assay type: functional, cell-based
NCI/ADR-RES = assay: Cytotoxicity against human NCI-ADR-RES cells at 10 uM after 48 hrs by sulforhodamine B assay; assay type: functional, cell-based
SF-539 = assay: Cytotoxicity against human SF539 cells at 10 uM after 48 hrs by sulforhodamine B assay; assay type: functional, cell-based
SK-MEL-2 = assay: Cytotoxicity against human SK-MEL-2 cells at 10 uM after 48 hrs by sulforhodamine B assay; assay type: functional, cell-based
HL-60 = assay: Cytotoxicity against human HL60 cells assessed as reduction in cell viability up to 100 uM at 72 hrs by MTS assay; assay type: functional, cell-based
In short: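 HL-60 human acute promyelocytic leukemia cells exposed to AKR1C3 inhibitor alone, with no chemotherapeutic, over a range up to 100 μM. Lower working range was 0.1–1 μM. Read-out was cell viability relative to untreated control.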

SK-MEL-5 = assay: Cytotoxicity against human SK-MEL-5 cells at 10 uM after 48 hrs by sulforhodamine B assay; assay type: functional, cell-based
UO-31 = assay: Cytotoxicity against human UO31 cells at 10 uM after 48 hrs by sulforhodamine B assay; assay type: functional, cell-based; in short: as §1
LOX IMVI = assay: Cytotoxicity against human LOXIMVI cells at 10 uM after 48 hrs by sulforhodamine B assay; assay type: functional, cell-based
MDA-MB-231 = assay: Cytotoxicity against human MDA-MB-231 cells at 10 uM after 48 hrs by sulforhodamine B assay; assay type: functional, cell-based
HOP-62 = assay: Cytotoxicity against human HOP62 cells at 10 uM after 48 hrs by sulforhodamine B assay; assay type: functional, cell-based
[2] = target: T1, Aldo-keto reductase family 1 member C3 (Homo sapiens); assay: Inhibition of AKR1C3 in human HL60 cells assessed as potentiation of etoposide-induced cytotoxicity by measuring reduction in cell viability pre-treated with 0.1 to 1 uM compound for 24 hrs followed by 1 uM etoposide exposure for additional 72 hrs by MTS assay; assay type: cell-based
Homo sapiens = species on record: Homo sapiens; assay: Selectivity ratio of IC50 for recombinant AKR1C2 (unknown origin) to IC50 for recombinant AKR1C3 (unknown origin)
[3] = target: Aldo-keto reductase family 1 member C2 (Homo sapiens, UniProt P52895); assay: Inhibition of recombinant AKR1C2 (unknown origin) assessed as reduction in S-tetralol catalyzed oxidation in presence of NADPH by fluorescence assay
[4] = target: Aldo-keto reductase family 1 member C3 (Homo sapiens, UniProt P42330); assay: Inhibition of recombinant N-terminal His-tagged AKR1C3 (unknown origin) assessed as rate of change of pyridine nucleotide absorbance in presence of NADPH
[5] = target: T1, Aldo-keto reductase family 1 member C3 (Homo sapiens); assay: Inhibition of AKR1C3 in human KG1a cells assessed as potentiation of etoposide-induced cytotoxicity by measuring reduction in cell viability at 0.1 uM coincubated with etoposide at 1 uM after 72 hrs by MTS assay; assay type: cell-based; in short: as §2

Aldo-keto reductase family 1 member C2, sequence (P52895 whole entry): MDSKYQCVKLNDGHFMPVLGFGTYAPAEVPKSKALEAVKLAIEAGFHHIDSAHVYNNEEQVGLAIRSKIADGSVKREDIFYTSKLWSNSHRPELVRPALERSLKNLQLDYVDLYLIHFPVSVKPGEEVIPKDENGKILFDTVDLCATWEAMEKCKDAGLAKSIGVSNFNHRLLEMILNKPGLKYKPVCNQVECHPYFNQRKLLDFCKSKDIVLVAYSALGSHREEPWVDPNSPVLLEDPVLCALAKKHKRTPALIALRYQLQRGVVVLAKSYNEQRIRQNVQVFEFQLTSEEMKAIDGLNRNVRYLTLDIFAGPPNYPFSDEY

Question: Which results are given for `CC(C)=CCc1cc(/C=C/C(=O)O)ccc1OC(=O)CCc1ccccc1`?
Answer: Activity (OVCAR-5): inactive; Activity (SF-268): inactive; Activity (MDA-MB-435): inactive; Activity (RPMI-8226): inactive; Activity (KG-1a): Active; Activity (SW-620): inactive; Activity (SF-295): inactive; Activity (OVCAR-3): inactive; Activity (NCI-H322M): inactive; Activity (ACHN): inactive; Activity (RXF 393): inactive; Activity (OVCAR-4): inactive; Activity (Hs-578T): inactive; Activity (PC-3): inactive; Activity (SNB-19): inactive; Activity (CAKI-1): inactive; Activity (MOLT-4): inactive; Activity (M14): inactive; Activity (786-0): inactive; Activity (K562): inactive; Activity (HCT-116): inactive; Activity (SR): inactive; Activity (SK-MEL-28): inactive; Activity (SNB-75): inactive; Activity (OVCAR-8): inactive; Activity (NCI-H23): inactive; Activity (NCI-H522): inactive; Activity (MCF7): inactive; Activity (A498): inactive; Activity (DU-145): inactive; Activity (SN12C): inactive; Activity (HCT-15): inactive; Activity (NCI-H226): inactive; Activity [1]: 70%; Activity (Malme-3M): inactive; Activity (HL-60(TB)): inactive; Activity (CCRF-CEM): inactive; Activity (HCC 2998): inactive; Activity (KM12): inactive; Activity (UACC-257): inactive; Activity (T47D): inactive; Activity (NCI-H460): inactive; Activity (TK-10): inactive; Activity (IGROV-1): inactive; Activity (MDA-MB-468): inactive; Activity (A549): inactive; Activity (U-251): inactive; Activity (HOP-92): inactive; Activity (UACC-62): inactive; Activity (COLO 205): inactive; Activity (NCI/ADR-RES): inactive; Activity (SF-539): inactive; Activity (SK-MEL-2): inactive; Activity (HL-60): inactive; Activity (SK-MEL-5): inactive; Activity (UO-31): inactive; Activity (LOX IMVI): inactive; Activity (MDA-MB-231): inactive; Activity (HOP-62): inactive; Activity [2]: 80 to 95%

Question: How did the Ratio IC50 (Homo sapiens) turn out when `CC(=O)O[C@]1(C(C)=O)CC[C@H]2[C@@H]3C[C@H](C)C4=CC(=O)CC[C@]4(C)[C@H]3CC[C@@]21C` [MEDROXYPROGESTERONE ACETATE] was run?
Answer: Its Ratio IC50 is 0.66.

Question: And the IC50 [3]?
Answer: The IC50 was 3.98 µM.

Question: And the IC50 [4]?
Answer: The IC50 was 2.51 µM.

Question: `CC(C)=CCc1ccc(/C=C/C(=O)O)cc1OC(=O)CCc1ccccc1` was tested. Which Activity (KG-1a) did it give?
Answer: The Activity was “Active”.

Question: And the Activity [1]?
Answer: The Activity was 80%.

Question: What about the Activity [5] of the same molecule?
Answer: The Activity was 54%.

Question: What about the Activity (HL-60) of the same molecule?
Answer: The Activity was “inactive”.

Question: What about the Activity [2] of the same molecule?
Answer: Its Activity is 80 to 95%.
